How the values were obtained:
Assay type in all cases: functional
NCI-H460 = assay: Cytotoxicity against human NCI-H460 cells after 48 hrs by SRB assay; details: NCI-H460, 48 h
Summary of the method: (§1)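 Run at NCI: cell lines exposed 48 h to a range of concentrations, with untreated controls under identical conditions. Growth measured by sulforhodamine B staining with colorimetric read-out. Percent growth computed from test, time-zero and control absorbances. GI50, TGI and LC50 read from PG versus log10 molar concentration as the concentrations giving PG = 50, 0 and -50.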

ACHN = assay: Cytotoxicity against human ACHN cells after 48 hrs by SRB assay; summary of the method: as §1
COLO 205 = assay: Cytotoxicity against human COLO205 cells after 48 hrs by SRB assay; details: COLO 205, 48 h; summary of the method: as §1
SF-295 = assay: Cytotoxicity against human SF295 cells after 48 hrs by SRB assay; details: SF-295, 48 h; summary of the method: as §1
IGROV-1 = assay: Cytotoxicity against human IGROV1 cells after 48 hrs by SRB assay; details: IGROV-1, 48 h; summary of the method: as §1
U-251 = assay: Cytotoxicity against human U251 cells after 48 hrs by SRB assay; details: U-251, 48 h; summary of the method: as §1
HT-29 = assay: Cytotoxicity against human HT29 cells after 48 hrs by SRB assay; details: HT-29, 48 h; summary of the method: as §1
NCI-H322M = assay: Cytotoxicity against human NCI-H322M cells after 48 hrs by SRB assay; summary of the method: as §1
HOP-62 = assay: Cytotoxicity against human HOP62 cells after 48 hrs by SRB assay; details: HOP-62, 48 h; summary of the method: as §1
NCI-H23 = assay: Cytotoxicity against human NCI-H23 cells after 48 hrs by SRB assay; details: NCI-H23, 48 h, read-out: Log LC50 (the source's name) (converted)
Summary of the method: (§2)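 Run at NCI: cells exposed 48 h to a range of concentrations, with untreated controls under identical conditions. Growth measured by sulforhodamine B staining with colorimetric read-out. Percent growth (PG) calculated from absorbance at 48 h with drug, at time zero, and at 48 h without drug. Log molar concentration plotted against PG; GI50 at PG = 50, TGI at PG = 0, LC50 at PG = −50.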

KM12 = assay: Cytotoxicity against human KM12 cells after 48 hrs by SRB assay; details: KM12, 48 h; summary of the method: as §1
OVCAR-5 = assay: Cytotoxicity against human OVCAR5 cells after 48 hrs by SRB assay; details: OVCAR-5, 48 h; summary of the method: as §1
HCT-116 = assay: Cytotoxicity against human HCT116 cells after 48 hrs by SRB assay; details: HCT-116, 48 h; summary of the method: as §1
BT-549 = assay: Cytotoxicity against human BT549 cells after 48 hrs by SRB assay; details: BT-549, 48 h; summary of the method: as §1
MOLT-4 = assay: Cytotoxicity against human MOLT4 cells after 48 hrs by SRB assay; details: MOLT-4, 48 h; summary of the method: as §1
786-0 = assay: Cytotoxicity against human 786-0 cells after 48 hrs by SRB assay; details: 786-0, 48 h; summary of the method: as §1
M14 = assay: Cytotoxicity against human M14 cells after 48 hrs by SRB assay; details: M14, 48 h; summary of the method: as §1
NCI-H226 = assay: Cytotoxicity against human NCI-H226 cells after 48 hrs by SRB assay; details: NCI-H226, 48 h; summary of the method: as §1
UO-31 = assay: Cytotoxicity against human UO31 cells after 48 hrs by SRB assay; details: UO-31, 48 h; summary of the method: as §1
SNB-19 = assay: Cytotoxicity against human SNB19 cells after 48 hrs by SRB assay; details: SNB-19, 48 h; summary of the method: as §2
[1] = Cytotoxicity against human HS 578T cells after 48 hrs by SRB assay; summary of the method: as §1
[2] = read-out: Log LC50 (the source's name) (converted)

CC(=O)O[C@@H]1C#C/C=C\C#CC[C@H]2C(=O)N(C(=O)OC(C)(C)C)[C@H]12
GI50 (NCI-H460): 0.0933 µM | CC50 (NCI-H460; [2]): > 100 µM | TGI (NCI-H460; read-out: Log TGI (converted)): > 100 µM | GI50 (ACHN): 2.63 µM | CC50 (ACHN; [2]): > 100 µM | TGI (ACHN; read-out: Log TGI (converted)): 25.7 µM | GI50 (COLO 205): 39.8 µM | CC50 (COLO 205; [2]): > 100 µM | TGI (COLO 205; read-out: Log TGI (converted)): > 100 µM | GI50 (SF-295): 30.9 µM | CC50 (SF-295; [2]): > 100 µM | TGI (SF-295; read-out: Log TGI (converted)): > 100 µM | GI50 (IGROV-1): 19.5 µM | CC50 (IGROV-1; [2]): > 100 µM | TGI (IGROV-1; read-out: Log TGI (converted)): > 100 µM | GI50 (U-251): 16.2 µM | CC50 (U-251; [2]): > 100 µM | TGI (U-251; read-out: Log TGI (converted)): > 100 µM | GI50 (HT-29): > 100 µM | CC50 (HT-29; [2]): > 100 µM | TGI (HT-29; read-out: Log TGI (converted)): > 100 µM | GI50 (NCI-H322M): > 100 µM | CC50 (NCI-H322M; [2]): > 100 µM | TGI (NCI-H322M; read-out: Log TGI (converted)): > 100 µM | GI50 (HOP-62): 5.01 µM | CC50 (HOP-62; [2]): > 100 µM | TGI (HOP-62; read-out: Log TGI (converted)): 38 µM | CC50 (NCI-H23): > 100 µM | GI50 (KM12): > 100 µM | CC50 (KM12; [2]): > 100 µM | TGI (KM12; read-out: Log TGI (converted)): > 100 µM | GI50 (OVCAR-5): > 100 µM | CC50 (OVCAR-5; [2]): > 100 µM | TGI (OVCAR-5; read-out: Log TGI (converted)): > 100 µM | GI50 (HCT-116): 25.7 µM | CC50 (HCT-116; [2]): > 100 µM | TGI (HCT-116; read-out: Log TGI (converted)): > 100 µM | GI50 (BT-549): 24.5 µM | CC50 (BT-549; [2]): > 100 µM | TGI (BT-549; read-out: Log TGI (converted)): > 100 µM | GI50 (MOLT-4): 0.407 µM | CC50 (MOLT-4; [2]): > 100 µM | TGI (MOLT-4; read-out: Log TGI (converted)): > 100 µM | GI50 (786-0): 11.5 µM | CC50 (786-0; [2]): > 100 µM | TGI (786-0; read-out: Log TGI (converted)): 69.2 µM | GI50 (M14): 39.8 µM | CC50 (M14; [2]): > 100 µM | TGI (M14; read-out: Log TGI (converted)): > 100 µM | GI50 (NCI-H226): 39.8 µM | GI50 (UO-31): 5.89 µM | CC50 (UO-31; [2]): > 100 µM | TGI (UO-31; read-out: Log TGI (converted)): > 100 µM | CC50 (SNB-19; [2]): > 100 µM | TGI (SNB-19; read-out: Log TGI (converted)): > 100 µM | GI50 [1]: 53.7 µM | CC50 [1, 2]: > 100 µM | TGI ([1]; read-out: Log TGI (converted)): > 100 µM
